Screens from PubChem.
UPR XBP1 act: adaptive UPR (XBP1) activation; activation, % at 20 µM; CHO-XBP1 luciferase reporter, IRE1-XBP1 UPR activation, luminescence; percent of tunicamycin response, DMSO as zero; AID 463104; 330,000 compounds, 0.33% hits;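 active = versus positive control, 20 µM dose yields 30% or more activation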;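 note: 100% = tunicamycin at 10 µg/mL and 0% = DMSO only wells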
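Assay system: CHO-XBP1 luciferase reporter cells; Schedule: 6 h treatment, 37 °C; Detection: glow luminescence from Steady-Glo reagent; Benchmarks: high control tunicamycin 10 µg/mL final, low control DMSO vehicle only.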
CHOP UPR activ: activators of apoptotic arm of unfolded protein response (CHOP). 330,000 compounds, 0.34% hits. CHO-CHOP luciferase reporter, UPR activation, luminescence; percent of tunicamycin response over DMSO baseline. activation, % at 10 µM;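 active = at 10 µM dose, activation of 40% or more, normalized to positive control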;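 note: 100% = tunicamycin at 10 µg/mL and 0% = DMSO alone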
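Evaluation: % reporter activation, DMSO baseline versus tunicamycin full activation; System: CHO-CHOP luciferase reporter cell line; Input: 500 cells/well; Incubation: 6 h compound treatment, 37 °C; Measured by: Steady-Glo luciferase luminescence; Dosing: one dose, 10 µM in 0.5% DMSO; Buffer or medium: F12 medium, 10% FBS; Benchmarks: positive tunicamycin 10 µg/mL, negative DMSO alone.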
CHOP inhibitor: blocks CHOP induction under ER stress. 220,000 compounds, 3.8% hits. CHO-K1 CHOP-promoter luciferase, tunicamycin-induced, 15-18 h. AID 2732. inhibition, % at 10 µM;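 active = compounds that reduced the stress-induced luciferase reporter signal by more than about 70% of percent inhibition, limit read from the data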;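 note: 0% = tunicamycin plus vehicle and 100% = wells without tunicamycin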
NOD2-RIPK2 inh: blocks binding of human NOD2 to RIPK2 | O43353 | inhibition, % at 4.98 µM | CHO BLA complementation NOD2-RIPK2, CCF4 ratio | AID 624267 | 360,000 compounds, 0.38% hits; in the data active = inhibition above about 21%;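 note: 0% = vehicle only and 100% = reference blocker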
TLR9-MyD88 inh: TLR9-MyD88 interaction inhibition; Q9NR96+Q99836; CHO BLA complementation TLR9-MyD88, CCF4 FRET ratio; inhibition, % at 4.98 µM; 340,000 compounds, 0.21% hits;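 active = inhibition above the mean over all tested compounds plus 3 SD, cut at about 21% in these data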;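 note: 0% = DMSO only wells and 100% = clavulanate BLA inhibitor control wells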
TLR4-MyD88 BLA: TLR4-MyD88 interaction inhibition in cells; AID 861; inhibition, % at 8.4 µM; HeLa CL3-4 TLR4/MyD88 BLA complementation, FRET ratio; O00206+Q99836; 200,000 compounds, 0.18% hits; in the data active = inhibition above about 25%;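 note: 0% = vehicle and 100% = reference inhibitor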
CHOP inh conf: confirmation of CHOP induction inhibitors; shares compounds with CHOP inhibitor; CHO-CHOP promoter luciferase reporter, tunicamycin-induced, luminescence; inhibition, % at 10 µM; 2,100 compounds, 45% hits; AID 504437;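 active = mean of three repeat readings of reporter signal inhibition above a set limit, cut at about 70% in these data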;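 note: 0% = tunicamycin plus vehicle and 100% = wells lacking tunicamycin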
UPR CHOP confirm: apoptotic UPR (CHOP) activation, confirmed; shares compounds with CHOP UPR activ; CHO-CHOP cells, CHOP-luciferase reporter luminescence; percent of tunicamycin response, DMSO as zero; activation, % at 10 µM; 1,000 compounds, 64% hits; in the data active = activation above about 33%;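 note: 0% = DMSO wells and 100% = tunicamycin 10 µg/mL wells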
UPR XBP1 confirm: adaptive UPR (XBP1) activation, confirmed. shares compounds with UPR XBP1 act. CHO-XBP1 IRE1-XBP1 luciferase reporter, luminescence. activation, % at 20 µM. 1,000 compounds, 63% hits;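 active = reporter signal at least 30% of the positive control's activation in two or more of four replicate wells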;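 note: plate controls were DMSO negative control for no effect and tunicamycin 10 µg/mL positive control for full effect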
TLR9-MyD88 cf: confirmation of human TLR9-MyD88 binding inhibitors; shares compounds with TLR9-MyD88 inh; CHO TLR9/MyD88 BLA complementation, CCF4 FRET ratio; inhibition, % at 4.98 µM; 680 compounds, 51% hits; AID 540250;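 active = mean inhibition across three repeats above about 21% taken from the earlier screen, limit read from the data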;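 note: blue over green emission ratio reports constitutive TLR9 MyD88 association via BLA complementation; 0% = DMSO vehicle wells and 100% = clavulanate BLA inhibitor wells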
BLA counter-1: non-selective beta-lactamase inhibitors in TLR9-MyD88 counter-screen | shares compounds with TLR9-MyD88 inh | CHO-BLA cells, CCF4 FRET ratio, BLA reporter | inhibition, % at 4.98 µM | 680 compounds, 7% hits | AID 540251;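 active = mean inhibition above a 50% cutoff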;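 note: counterscreen of TLR9-MyD88 hits on CMV-driven BLA in CHO-K1 cells; 0% = DMSO alone and 100% = clavulanate blocking BLA; higher means less blue over green ratio so more BLA blockade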
TLR9 CHO tox: CHO cell toxicity counter-screen for TLR9-MyD88 inhibitors; TLR9-MyD88 CHO cells cytotoxicity, luminescence; AID 588336; inhibition, % at 4.98 µM; 680 compounds, 39% hits; shares compounds with TLR9-MyD88 inh; in the data active = inhibition above about 11%
NOD2-RIPK2 conf: confirmation of human NOD2-RIPK2 interaction inhibitors. CHO cells, NOD2-RIPK2 BLA complementation, CCF4 FRET. AID 624370. shares compounds with NOD2-RIPK2 inh. 1,200 compounds, 70% hits. inhibition, % at 4.98 µM;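 active = mean inhibition across replicates above a set limit taken from the earlier primary screen, cut at about 21% in these data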;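 note: 0% = DMSO-only wells and the high end = clavulanate BLA-blocked wells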
BLA counter-2: NOD2-RIPK2 counterscreen BLA reporter activity. AID 624371. inhibition, % at 4.98 µM. 1,200 compounds, 57% hits. shares compounds with NOD2-RIPK2 inh. CHO BLA reporter, CCF4 FRET ratio;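 active = mean inhibition above the low-control mean inhibition plus three low-control SD, cut at about 11% in these data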;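 note: 0% = DMSO only wells and 100% = clavulanate high control wells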
* marks the source's active call; other numbers are inactive results; · = not tested or not shown. The entries come from a sample that favours hits as a whole.

SMILES | UPR XBP1 act | CHOP UPR activ | CHOP inhibitor | NOD2-RIPK2 inh | TLR9-MyD88 inh | TLR4-MyD88 BLA | CHOP inh conf | others
COC(=O)C[C@]1(C(=O)OC)CN(C#N)N(c2ccc(Cl)cc2)C12c1ccccc1-c1ccccc12 | -7.2 | -10.3 | · | 55.0* | 7.4 | 3.7 | 129.4*
CN(C)C(=S)SSC(=S)N(C)C | · | · | 106.4* | -13.3 | 3.5 | 1.4 | -133.5
Clc1ccc(N2CC3CCC(C2)N3)nn1 | · | · | 4.3 | · | · | · | ·
CCOc1ccc(N2C(=O)/C(=C\c3cccs3)C(=O)NC2=S)cc1 | -6.8 | 268.0* | 105.7* | · | · | 10.9 | -99.9 | UPR CHOP confirm=63.0*
C/C=C(\C)C(=O)OC1C(C)=C2C(C1OC(=O)CCCCC)C(C)(OC(C)=O)CC(OC(=O)CCC)C1(O)C2OC(=O)C1(C)O (centres undefined) | 61.2* | 21.7 | 105.0* | · | · | · | 125.1*
CN1OC[C@@H]2CN[C@H](c3ccc(Br)cc3)C[C@@H]21 | · | · | · | -0.9 | -2.7 | · | ·
CCCCCn1c(=O)c(C(=O)Nc2ccccc2)c(O)c2ccccc21 | -1.7 | 3.2 | · | 10.6 | -4.3 | · | ·
O=C(CSC1c2ccccc2-c2ccccc21)N/N=C/c1ccccc1O | 0.7 | -2.7 | 99.7* | -5.2 | 4.9 | -0.7 | 117.6*
N#CC(=Cc1ccc(O)c(O)c1)C(N)=S | · | · | -1.7 | · | · | · | ·
CC12NC(Cc3ccccc31)c1ccccc12 (centres undefined) | · | · | -20.6 | · | · | · | ·
CN1C2CCC1/C(=C/c1ccccn1)C(=O)/C2=C\c1ccccn1 | · | · | 107.7* | 30.1* | 23.9* | -2.4 | 111.1* | TLR9-MyD88 cf=18.4;BLA counter-1=7.1;TLR9 CHO tox=99.4*;NOD2-RIPK2 conf=41.5*;BLA counter-2=9.7
COC(=O)[C@@H]1[C@@H](C(=O)OC)C2(c3ccccc3-c3ccccc32)N(c2ccc(Cl)cc2)N1C#N | -6.6 | -10.3 | 109.0* | 71.3* | 2.2 | 7.7 | 124.3* | NOD2-RIPK2 conf=67.7*;BLA counter-2=1.6
Oc1ccc(CCNCc2cc3c(cc2Br)OCO3)cc1 | · | · | · | -15.6 | -13.0 | · | ·
NC(=O)CN1CC(O)CC1=O (centres undefined) | · | · | 14.1 | · | · | · | ·
CN[C@H]1C[C@H]2O[C@@](C)([C@H]1OC)n1c3ccccc3c3c4c(c5c6ccccc6n2c5c31)C(=O)NC4 | -11.3 | -6.4 | 107.9* | · | · | 8.5 | 121.1*
O=C1NC(=O)N(Cc2ccccc2)C(=O)/C1=C\c1ccco1 | 70.6* | 2.1 | 106.1* | -1.2 | -3.6 | 7.8 | -47.1 | UPR XBP1 confirm=28.9*
O=C1CN=C(c2ccc(Br)cc2)c2c(sc3c2CCCC3)N1CCN1CCCCC1 | 0.2 | 0.4 | 52.6 | 4.2 | -15.8 | 3.8 | ·
O=C1NC(=O)C(=Cc2ccc(-c3cc(Cl)ccc3[N+](=O)[O-])o2)C(=O)N1 | · | · | 105.0* | 6.9 | 2.9 | 1.1 | -60.0
Cc1cccc2c1N(N=O)CCC2 | -3.4 | 0.9 | -6.6 | 7.0 | 3.1 | 0.8 | ·
CC(C)N1CC=C(c2c[nH]c3ccccc23)CC1 | 48.2* | -4.2 | 25.0 | -2.4 | -11.7 | -5.1 | · | UPR XBP1 confirm=0.4
CCC(=NCc1cccnc1)c1c(O)n(-c2ccc(C)cc2)c(=O)[nH]c1=O | 1.1 | -1.8 | 21.3 | -4.3 | -6.9 | · | ·
CC(N)c1cccc(Cl)c1Cl (centres undefined) | · | · | -3.7 | · | · | · | ·
COc1ccc(-n2c(=S)[nH]c3ccc(C)cc3c2=O)cc1 | · | · | · | 8.9 | -0.2 | · | ·
CCOC(=O)c1c(-n2c(C)cc(C=C3C(=O)NC(=O)NC3=O)c2C)sc2c1CCCC2 | 0.1 | 5.3 | 96.2* | 11.4 | -7.8 | 6.2 | 41.5
Cc1ccc(N2C(=O)NC(=O)/C(=C/c3cnn(-c4ccc(C)cc4)c3)C2=O)cc1 | 2.5 | 86.6* | 102.0* | 1.9 | -19.4 | -0.1 | -78.8 | UPR CHOP confirm=93.1*
SMILES | UPR XBP1 act | CHOP UPR activ | CHOP inhibitor | NOD2-RIPK2 inh | TLR9-MyD88 inh | TLR4-MyD88 BLA | CHOP inh conf | others
CC1(C)CN=C(Nc2ccc(F)c(Cl)c2)S1 | 2.3 | 2.1 | -13.4 | 5.8 | -4.8 | · | ·
C=C(C)[C@@]12OC3(c4ccccc4)O[C@@H]1C1[C@@H]4O[C@]4(CO)[C@@H](O)[C@]4(O)C(=O)C(C)=C[C@H]4[C@@]1(O3)[C@H](C)[C@H]2OC(=O)/C=C/C=C/c1ccccc1 (some centres undefined) | 47.0* | 35.8 | · | -1.7 | 3.7 | · | · | UPR XBP1 confirm=60.9*
CCCn1c(C)c(C(=O)c2ccc3ccccc3c2)c2ccccc21 | · | · | -17.7 | · | · | · | ·
CC(C)CC(NP(=O)(O)O[C@@H]1O[C@@H](C)[C@H](O)[C@@H](O)[C@H]1O)C(=O)NC(Cc1c[nH]c2ccccc12)C(=O)O (some centres undefined) | · | · | -10.4 | · | · | · | ·
N=C(N)c1c(O)n(C2CCCCC2)c(=O)n(C2CCCCC2)c1=O | 6.6 | 0.0 | 108.0* | 8.9 | 20.6 | -0.2 | 73.0*
CC1CC(C)CC(C)C(O)C(C#N)=CC=CCC(C2CCCC2C(=O)O)OC(=O)CC(O)C(C)C1 (centres undefined) | · | · | · | 29.9* | 5.5 | · | · | NOD2-RIPK2 conf=28.2*;BLA counter-2=-5.4
CCC(C)NC(=O)c1c(N)n(CC2CCCO2)c2nc3ccccc3nc12 (centres undefined) | 0.9 | 1.3 | 96.4* | -2.5 | -2.2 | -18.7 | 103.4*
C[C@]12CCC3C(CC[C@H]4C[C@H](N)CC[C@]34C)C1CC[C@H]2O (some centres undefined) | -1.3 | -1.4 | · | 3.4 | -4.5 | · | ·
